Converted amounts (≈) assume the structure as drawn.

Here are results for 6 compounds from ChEMBL document CHEMBL1132175, “Synthesis and in vivo evaluation of new contrast agents for cardiac MRI” (J Med Chem, 1999).

Data set [1] can be described thus: Aqueous solubility of the compound. It is filed as physicochemical. As to conditions: water; read-out: S. Summed up:
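Gd–ligand 1:1 complexes were made from GdCl3 in water at pH 7.0 over a series of nominal concentrations around the expected precipitation point. Experimental concentration was taken as ΔR1(observed)/ρ1. ρ1 came from one well-dissolved sample whose Gd was measured by ICP-OES.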

The subject of data set [2] is Mustela putorius furo. In words: In vivo Myocardial MRI signal intensity (MRI IE)in ferrets induced by the compound at 50 umol/kg was measured at 180 min. It is filed as functional, Myocardium. In outline: (§1)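 Ferrets received a bolus of 50 µmol/kg Gd complex. BAE and ABE were given as water-soluble pH 7 solutions; ABE used a 1.2-fold ligand excess and 10 mM Gd. BPE, BBE, BHE and BME were given in lecithin/cholesterol liposomes in 0.9% saline/20 mM HEPES pH 7.4. Myocardial signal was read on 1.5 T MRI (head coil) against an agarose phantom and compared with pre-agent control images. Imaging ran over 3 h.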

For data set [3], the system named is Mustela putorius furo. In words: In vivo Myocardial MRI signal intensity (MRI IE)in ferrets induced by the compound at 50 umol/kg was measured at 0-10 min. Type of data set: functional, Myocardium. In outline:
as §1

In data set [4] the test system is Mustela putorius furo. In words: In vivo Myocardial MRI signal intensity (MRI IE)in ferrets induced by the compound at 50 umol/kg was measured at 30-60 min. Type of data set: functional, Myocardium. In outline:
as §1

The subject of data set [5] is Mustela putorius furo. In words: In vivo Myocardial MRI signal intensity (MRI IE)in ferrets induced by the compound at 50 umol/kg was measured at 180 min. It is filed as functional, Myocardium. Summed up: as §1

With `CCCCCCCCCCCCCC(=O)OCCN(CCN(CCOC(=O)CCCCCCCCCCCCC)CC(=O)N(CC(=O)O)CC(=O)O)CC(=O)N(CC(=O)O)CC(=O)O`, the solubility in data set [1] is 0.015 mM (≈ 13.7 µg/mL). Moreover, the IE in the data set with Mustela putorius furo [2] is on record as 65.2%; in the data set on Mustela putorius furo [3], 55.2%; in the data set on Mustela putorius furo [4] it was 67.2%.

With `CCCC(=O)OCCN(CCN(CCOC(C)=O)CC(=O)N(CC(=O)O)CC(=O)O)CC(=O)N(CC(=O)O)CC(=O)O`, in data set [1], the solubility is 25 mM (≈ 15200 µg/mL). Besides, the IE in the data set on Mustela putorius furo [2] is 38.5%; in the data set on Mustela putorius furo [3], 42.8%; in the data set with Mustela putorius furo [4], 43.6%.

`CCC(=O)OCCN(CCN(CCOC(=O)CC)CC(=O)N(CC(=O)O)CC(=O)O)CC(=O)N(CC(=O)O)CC(=O)O`: the solubility in data set [1] worked out at 7 mM (≈ 4250 µg/mL). Besides, the IE stood at 47.2% with Mustela putorius furo [2], 34.6% in the data set with Mustela putorius furo [3] and 38.4% in the data set with Mustela putorius furo [4].

For `CCCCCC(=O)OCCN(CCN(CCOC(=O)CCCCC)CC(=O)N(CC(=O)O)CC(=O)O)CC(=O)N(CC(=O)O)CC(=O)O`, the solubility in data set [1] worked out at 0.5 mM (≈ 345 µg/mL). Moreover, the IE came out at 30.1% with Mustela putorius furo [2], 32.3% in the data set on Mustela putorius furo [3] and 41.7% in the data set on Mustela putorius furo [4].

As to `CC(=O)OCCN(CCN(CCOC(C)=O)CC(=O)N(CC(=O)O)CC(=O)O)CC(=O)N(CC(=O)O)CC(=O)O`, the solubility in data set [1] amounted to 30 mM (≈ 17400 µg/mL). The figures for the IE in the data set with Mustela putorius furo [5], with Mustela putorius furo [3] and in the data set with Mustela putorius furo [4] were 10.1%, 87.2% and 10.1%, respectively.

Turning to `CCCC(=O)OCCN(CCN(CCOC(=O)CCC)CC(=O)N(CC(=O)O)CC(=O)O)CC(=O)N(CC(=O)O)CC(=O)O`, the solubility in data set [1] was determined as 5 mM (≈ 3170 µg/mL). For the same compound, the figures for the IE with Mustela putorius furo [2], with Mustela putorius furo [3] and with Mustela putorius furo [4] were 39.3%, 53.1% and 52.1%, respectively.
